rCAG binder: binders of r(CAG) RNA repeats, primary screen, biochemical, fluorescence. r(CAG) RNA repeat, TO-PRO-1 dye displacement fluorescence. inhibition, % at 3 µM. 370,000 compounds, 1.3% hits. AID 651821, 2012;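 active = inhibition above the plate cutoff, the mean of all test compounds on that plate plus 3 SD, cut at about 35% in these data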;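 also: higher means more dye released from RNA so lower well fluorescence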
HTRA1 inh: HTRA1 serine protease inhibitors, primary screen, biochemical, fluorescence polarization, HTS; Q92743; recombinant HTRA1, FP-rhodamine activity-based probe; inhibition, % at 5.96 µM; 340,000 compounds, 0.5% hits; AID 504803, 2011; in the data active = inhibition above about 36%
PRMT1 inh: PRMT1 methyltransferase inhibitors, primary screen, biochemical, fluorescence polarization. Protein arginine N-methyltransferase 1 (Homo sapiens), Q99873. recombinant PRMT1, activity-based probe fluorescence polarization. inhibition, % at 2.79 µM. 370,000 compounds, 1.3% hits. AID 652257, 2013;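 active = inhibition above about 21% made by adding two undisclosed values, limit read from the data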
Target sequence (Q99873 whole entry, looked up): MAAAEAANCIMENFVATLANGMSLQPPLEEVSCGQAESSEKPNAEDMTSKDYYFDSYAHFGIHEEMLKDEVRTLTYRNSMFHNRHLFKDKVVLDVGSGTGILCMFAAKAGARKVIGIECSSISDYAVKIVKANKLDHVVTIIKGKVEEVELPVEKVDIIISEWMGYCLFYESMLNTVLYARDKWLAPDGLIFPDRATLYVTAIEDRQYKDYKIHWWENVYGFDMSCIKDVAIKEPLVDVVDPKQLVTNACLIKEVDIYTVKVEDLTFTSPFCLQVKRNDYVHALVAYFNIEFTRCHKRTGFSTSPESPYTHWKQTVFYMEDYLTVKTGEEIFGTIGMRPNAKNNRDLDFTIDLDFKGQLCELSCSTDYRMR
SIAE primary: human SIAE inhibitors, primary screen, biochemical, fluorescence polarization, FP-Rh probe, 1536-well HTS. 370,000 compounds, 0.69% hits. Sialate O-acetylesterase (Homo sapiens), Q9HAT2. SIAE FP-Rh probe binding. inhibition, % at 9.66 µM;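 active = inhibition above a cutoff: mean of compounds within the control limits plus 3 SD of those, cut at about 17% in these data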
mABHD4 FP: ABHD4 inhibitors, primary screen, biochemical, fluorescence polarization, mouse; (Lyso)-N-acylphosphatidylethanolamine lipase (Mus musculus), Q8VD66; purified mABHD4, FP-Rh probe fluorescence polarization; inhibition, % at 8.92 µM; 370,000 compounds, 0.54% hits;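 active = inhibition exceeding the mean over every tested compound plus 3 SD, cut at about 30% in these data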
Target sequence (Q8VD66 whole entry, looked up): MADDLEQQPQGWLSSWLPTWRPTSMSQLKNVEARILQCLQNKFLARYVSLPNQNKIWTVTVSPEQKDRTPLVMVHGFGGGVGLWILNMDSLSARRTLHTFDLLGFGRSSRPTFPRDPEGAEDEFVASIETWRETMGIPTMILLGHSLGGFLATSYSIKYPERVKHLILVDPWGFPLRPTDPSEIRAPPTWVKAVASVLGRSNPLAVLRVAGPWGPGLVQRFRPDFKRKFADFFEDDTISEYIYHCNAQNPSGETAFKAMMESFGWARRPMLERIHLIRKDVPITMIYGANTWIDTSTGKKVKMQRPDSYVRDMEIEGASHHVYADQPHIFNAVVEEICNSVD
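System: mouse ABHD4 enzyme, wild type / Medium: HEPES pH 7.0, NaCl, Pluronic buffer / Reagent: FP-Rh activity-based fluorescent probe / Control set: S159A mutant high control, sample median low control / Detection: fluorescence polarization with parallel and perpendicular emission, 525/598 nm / Schedule: 45 min + 60 min at 25 °C / Compound dosing: 8.92 µM, single dose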
SIAE confirm: human SIAE inhibitors, retest, confirmation, biochemical, fluorescence polarization, FP-Rh probe, triplicate; shares compounds with SIAE primary; SIAE FP-Rh activity-based probe; inhibition, % at 9.66 µM; 2,300 compounds, 13% hits; AID 1117263, 2014;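 active = mean inhibition of the replicates above the hit cutoff set in the primary screen, cut at about 17% in these data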;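 also: inhibitors lower polarization as more probe stays unbound to SIAE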
Of the large screens only hits and unclear results are named; the others gave an inactive call (follow-up assays come after a bar, where shown). An excerpt weighted towards active compounds, which were near 3.3% of everything screened.

N#CCc1c(C#N)c(N)nc(N2CCN(S(=O)(=O)c3ccccc3)CC2)c1C#N	none
COc1ccc2[nH]c(C)c(CCNC(=S)Nc3cccc(C)c3C)c2c1	SIAE primary 17.7 | SIAE confirm inactive
CCNC(=O)OCCN1C(=O)CCC12CCC(c1ccc(Cl)cc1)CC2 (stereo not drawn)	none (no result: HTRA1 inh)
CCOC(=O)N1CCN(Cc2c(F)cccc2Cl)CC1	SIAE primary 18.4 | SIAE confirm inactive
O=C(Nc1cc(Cl)ccc1N1CCOCC1)c1ccc(Br)o1	SIAE primary 24.3 | SIAE confirm inactive
COc1cccc(-c2cc(CNC(=O)[C@H]3O[C@@H](n4cnc(C(N)=O)n4)[C@H](O)[C@@H]3O)no2)c1	SIAE primary 77.3 (no result: HTRA1 inh) | SIAE confirm 80.0
O=C(COC(=O)Cc1cccs1)Nc1ccc(OC(F)(F)F)cc1	PRMT1 inh 78, SIAE primary 133, mABHD4 FP 108 | SIAE confirm inactive
CCOc1ccc(C2C(C(=O)OC)=CN(C(C)c3ccccc3)C=C2C(=O)OC)cc1 (stereo not drawn)	SIAE primary 18 | SIAE confirm inactive
Cc1nn(C)c(Cl)c1CN1CCC(CO)(CCOc2ccccc2)CC1	SIAE primary 17.2 | SIAE confirm inactive
O=C(c1cccs1)C1CCCN(Cc2nc(Cc3ccccc3F)no2)C1 (stereo not drawn)	none
O=C1CCCC(O)=C1C=NCc1ccccc1	none
COc1ccc(C2=Nc3cccc4cccc(c34)N2)cc1	SIAE primary 25.9 | SIAE confirm inactive
O=C(O)c1ccccc1C(=O)c1ccc(-c2ccccc2)cc1	none
NC(=O)c1ncn([C@@H]2O[C@H](C(=O)N3CCCN(Cc4ccccc4F)CC3)[C@@H](O)[C@H]2O)n1	SIAE primary 80.5 (no result: HTRA1 inh) | SIAE confirm 87.8
CC(=O)N1CCCN(C(=O)C2CCN(c3ncnc4c3sc3cccc(F)c34)CC2)CC1	none (no result: HTRA1 inh)
O=C(O)CSc1nnc(Nc2ccccc2)n1-c1ccccc1	SIAE primary 18 | SIAE confirm inactive
Cc1ccc(NC(=O)CSc2nccn2Cc2ccccc2)cc1C	SIAE primary 17.6 | SIAE confirm inactive
CCOC(=O)c1sc2ccc(S(=O)(=O)N3CCCCC3)cc2c1N	SIAE primary 21.0 | SIAE confirm inactive
Cc1ccccc1OCC(=O)NNC(=S)NC(=O)c1ccccc1[N+](=O)[O-]	none
Cc1nc(SCC(=O)N2CCN(C(=O)c3cccs3)CC2)c2c(C)c(C)sc2n1	SIAE primary 17.4 | SIAE confirm inactive
O=C(O)CCc1ccc(S(=O)(=O)Nc2ccc(OCc3ccccc3)cc2)cc1	none
COc1cccc(C(=O)OC(C)C(=O)Nc2ccc3c(c2)OCO3)c1 (stereo not drawn)	SIAE primary 19.3 | SIAE confirm inactive
COc1ccc(/C=C/C(=O)c2ccc(OC)cc2OC)c(OC)c1	none
Cc1cc(C)c(OCC(=O)Nc2nc3ccccc3[nH]2)c(C)c1	none
CCOc1ccc(/C=N/NC(=O)c2cc3c(OC)cc(OC)c(OC)c3[nH]2)cc1	SIAE primary 30.6 | SIAE confirm 17.4
Nc1ccn([C@@H]2O[C@H](C(=O)N[C@H](Cc3ccccc3)C(=O)N3CCN(C(=O)N4CCCCC4)CC3)[C@@H](O)[C@H]2O)c(=O)n1	SIAE primary 23.4 (no result: HTRA1 inh) | SIAE confirm 18.4
Cc1c(C(c2cccc([N+](=O)[O-])c2O)c2c(C)n(C)n(-c3ccccc3)c2=O)c(=O)n(-c2ccccc2)n1C	none
CN(C)C(=O)c1ccc(N=Nc2c(O)c3ccccc3[nH]c2=O)cc1	none
O=C(Cn1c(NCCCO)nc2ccccc21)c1ccc(Cl)cc1Cl	none
CCN1CCN(C(=O)/C(=C/c2ccco2)NC(=O)c2ccccc2)CC1	SIAE primary 18.4 | SIAE confirm inactive
COC(=O)[C@H](C(C)C)N1Cc2nnn(Cc3ccccc3)c2-c2ccccc2S1(=O)=O	none (no result: HTRA1 inh)
CCCCC(=O)N[C@H]1CC[C@@]23CCCN2C(=O)CCC[C@H]3[C@H]1CCC	none (no result: rCAG binder, HTRA1 inh)
CC(C)N(Cc1nc2ccccc2c(=O)[nH]1)C(=O)c1ccc(NC(=O)CSc2nnnn2C)cc1	SIAE primary 17.5 | SIAE confirm inactive
O=C(O)c1cccc([N+](=O)[O-])c1C(=O)Nc1ccc2ccccc2c1	SIAE primary 21.4 | SIAE confirm inactive
Cc1ccccc1CN1CCN(C(=O)[C@H]2O[C@@H](n3cnc(C(N)=O)n3)[C@H](O)[C@@H]2O)CC1	SIAE primary 18.7 (no result: HTRA1 inh) | SIAE confirm 29.0
COC(=O)[C@]12C[C@H](CC(=O)N3CCN(C(=O)c4ccco4)CC3)C(=O)N(Cc3ccccc3)C1=C[C@H](C(C)C)O[C@@H]2C1CC1	none (no result: HTRA1 inh)
Cc1cc(Nc2ccccc2C(=O)O)nc2nc3ccccc3c(=O)n12	SIAE primary 23.0 | SIAE confirm inactive
O=C(Cn1c(=S)[nH]c2ncccc2c1=O)NCCc1ccccc1	SIAE primary 36.3 (no result: HTRA1 inh) | SIAE confirm inactive
CC(=O)c1ccc(OCC(=O)NC(=O)NC2CCCC2)cc1	SIAE primary 18.3 | SIAE confirm inactive
Cc1ccc2c(c1)[C@H]1[C@H](CO2)[C@H](c2ccccc2)[C@]2(C)C(=O)N(Cc3ccc(Cl)cc3)CC(=O)N12	none
Nc1sc(-c2ccccc2)cc1C(=O)N1CCNCC1	none (no result: HTRA1 inh)
Cc1ccc(S(=O)(=O)N2[C@@H](c3ccccc3)C(C(=O)O)=CC[C@H]2c2cccc(C)c2)cc1	none
O=S(=O)(c1ccc(Cl)nc1)N1CCCC1	none
CC(=O)c1cccc(N(C(=O)Cn2nnc3ccccc32)C(C(=O)NC2CCCCC2)c2cn(C)nc2C)c1 (stereo not drawn)	none
CC(C)CN1C(=O)[C@]2(CC(=O)N(C)C2c2ccccc2)c2cc(-n3cc(CN(C)C)nn3)ccc21 (stereo partly drawn)	SIAE primary 18.3 (no result: HTRA1 inh) | SIAE confirm inactive
Cc1c(C(=O)N(Cc2ccc(N(C)C)cc2)CC2CCCO2)oc2ccccc12 (stereo not drawn)	none
CC(C)C[C@H](NC(=O)c1ccc(Cl)c(Cl)c1)C(=O)N1CCC[C@H]1C(=O)NCc1ccccc1	none (no result: HTRA1 inh)
COCC#Cc1ccc2c(c1)O[C@@H](CN(C)S(=O)(=O)c1cccc(F)c1)[C@@H](C)CN([C@H](C)CO)S2(=O)=O	none
Cc1c(-c2ccc(/C=N/NC(=O)C(=O)Nc3ccccc3F)o2)cccc1[N+](=O)[O-]	none (no result: HTRA1 inh)
Cc1ccccc1CSc1nnc(NC(=O)C2COc3ccccc3O2)s1 (stereo not drawn)	none
CCSc1ccc(-c2ccco2)nn1	none
O=C(Nc1cccc2ccccc12)c1cc2c(cc1Br)OCO2	none
O=Cc1cc2ccccc2nc1SCc1ccc(Cl)cc1	SIAE primary 27.2 | SIAE confirm inactive

Screening results as filed in PubChem BioAssay.
